Assays:
Cavia porcellus = experiment: Antibronchospatic activity determined by histamine stimulated bronchospasm inhibition in guinea pigs after(i.v.) administration; type: functional, Bronchiole
Outline: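 Guinea pigs, Konzett–Rössler preparation. Bronchospasm was induced with histamine. Compound was given iv (1 mL/kg) 1 min before the agonist, dissolved in saline or saline with slight excess HCl or CH3SO3H (pH 3.5–4). Three doses were tested in duplicate, chosen to give 20–90% inhibition. ID75 was read graphically from log dose–response curves.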

[1] = In vivo toxic effect was determined in mouse after oral administration with 10% aqueous acacia gum;Value ranges from(1.30-1.80); type: toxicity, organism-based
Outline: (§1)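 Female albino mice, 20-30 g. Compound given orally as solution or suspension in 10% aqueous acacia gum, 10 animals per dose. Deaths recorded over 7 days.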

Rattus norvegicus [2] = experiment: Rat PCA Test(50% inhibition of spot areas)in the female albino rats after (ip) administration in 10% aqueous acacia gum; Value ranges from(42-57); type: functional; conditions: read-out: ID50 (the source's name)
Outline: (§2)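 Female albino rats (200–250 g) received intradermal ventral injections of rat anti-egg-albumin antiserum; donors were raised with egg albumin im plus H. pertussis ip, and serum was taken at 12 days. 24 h later, compound was given ip in 10% acacia gum (10 mL/kg), 10 rats/group. Challenge 30 min later was iv 0.3% egg albumin plus 1% Evans blue. Blued areas were measured 30 min after challenge.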

[3] = In vivo toxic effect was determined in mouse after intraperitoneal administration with 10% aqueous acacia gum; value ranges from 0.41-0.93; type: toxicity, organism-based; conditions: ip
Outline: (§3)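 Female albino mice (20-30 g), 10 animals per dose, dosed intraperitoneally with compound in solution or suspension; compounds tested as salts unless noted. Mortality was recorded over 7 days.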

[4] = In vivo toxic effect was determined in mouse after oral administration with 10% aqueous acacia gum; value ranges from 0.94-1.65; type: toxicity, organism-based; outline: as §1
[5] = In vivo toxic effect was determined in mouse after intraperitoneal administration with 10% aqueous acacia gum; value ranges from 0.54-0.99; type: toxicity, organism-based; conditions: ip; outline: as §3
Rattus norvegicus [6] = experiment: Rat PCA Test(50% inhibition of spot areas)in the female albino rats after (ip) administration in 10% aqueous acacia gum; type: functional; conditions: read-out: ID50 (the source's name); outline: as §2
[7] = In vivo toxic effect was determined in mouse after intraperitoneal administration with 10% aqueous acacia gum; value ranges from 1.35-1.82; type: toxicity, organism-based; conditions: ip; outline: as §3
[8] = In vivo toxic effect was determined in mouse after oral administration with 10% aqueous acacia gum; value ranges from 0.93-1.70; type: toxicity, organism-based; outline: as §1
Rattus norvegicus [9] = experiment: Rat PCA Test(50% inhibition of spot areas)in the female albino rats after (ip) administration in 10% aqueous acacia gum; value ranges from 78-93; type: functional; conditions: read-out: ID50 (the source's name)
Outline: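 Antiserum came from female rats given 1% egg albumin in 0.9% NaCl intramuscularly plus Haemophilus pertussis vaccine (2 × 10^10 organisms) intraperitoneally, and was collected 12 days later. Recipient rats (200-250 g) got it intradermally at a ventral site. After 24 h, groups of 10 received vehicle or compound ip. At 30 min they were challenged iv with 0.3% egg albumin plus 1% Evans blue. Blued skin areas were measured 30 min later.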

[10] = In vivo toxic effect was determined in mouse after intraperitoneal administration with 10% aqueous acacia gum; value ranges from 0.66-1.99; type: toxicity, organism-based; conditions: ip; outline: as §3
[11] = In vivo toxic effect was determined in mouse after oral administration with 10% aqueous acacia gum; value ranges from 1.72-3.90; type: toxicity, organism-based; outline: as §1
[12] = In vivo toxic effect was determined in mouse after intraperitoneal administration with 10% aqueous acacia gum; value ranges from 0.96-1.77; type: toxicity, organism-based; conditions: ip; outline: as §3
Rattus norvegicus [13] = experiment: Inhibition of mast cell degranulation was assessed in female albino rats at a dose of 32 umol/kg iv; type: functional
Rattus norvegicus [14] = experiment: Rat PCA Test(50% inhibition of spot areas)in the female albino rats after (ip) administration in 10% aqueous acacia gum; value ranges from 40-122; type: functional; conditions: read-out: ID50 (the source's name); outline: as §2
Rattus norvegicus [15] = experiment: Rat PCA Test(50% inhibition of spot areas)in the female albino rats after oral administration in 10% aqueous acacia gum; value ranges from 119-331; type: functional; conditions: read-out: ID50 (the source's name)
Outline: (§4)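 Female rats (200-250 g) were passively sensitized by ventral intradermal anti-egg-albumin antiserum. This was raised in rats by intramuscular 1% egg albumin plus ip H. pertussis vaccine, with serum taken at 12 days. After 24 h, groups of 10 were dosed orally with compound or vehicle (10 mL/kg). At 60 min, iv challenge used 0.3% egg albumin with 1% Evans blue. Blued areas were measured after 30 min.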

[16] = In vivo toxic effect was determined in mouse after oral administration with 10% aqueous acacia gum; value ranges from 0.92-1.78; type: toxicity, organism-based; outline: as §1
Rattus norvegicus [17] = experiment: Rat PCA Test(50% inhibition of spot areas)in the female albino rats after (ip) administration in 10% aqueous acacia gum; value ranges from 11-48; type: functional; conditions: read-out: ID50 (the source's name); outline: as §2
Rattus norvegicus [18] = experiment: Inhibition of mast cell degranulation was assessed in female albino rats at a dose of 31 umol/kg iv; type: functional
Rattus norvegicus [19] = experiment: Rat PCA Test(50% inhibition of spot areas)in the female albino rats after oral administration in 10% aqueous acacia gum; value ranges from 72-115; type: functional; conditions: read-out: ID50 (the source's name); outline: as §4
[20] = In vivo toxic effect was determined in mouse after intraperitoneal administration with 10% aqueous acacia gum; value ranges from 0.92-1.65; type: toxicity, organism-based; conditions: ip; outline: as §3
[21] = In vivo toxic effect was determined in mouse after intraperitoneal administration with 10% aqueous acacia gum; value ranges from 0.56-0.94; type: toxicity, organism-based; conditions: ip; outline: as §3
[22] = In vivo toxicity in mouse after oral administration with 10% aqueous acacia gum; type: organism-based; outline: as §1
[23] = In vivo toxic effect was determined in mouse after intraperitoneal administration with 10% aqueous acacia gum; value ranges from 0.94-1.40; type: toxicity, organism-based; conditions: ip; outline: as §3
Rattus norvegicus [24] = experiment: Rat PCA Test(50% inhibition of spot areas)in the female albino rats after oral administration in 10% aqueous acacia gum; type: functional; conditions: read-out: ID50 (the source's name); outline: as §4
[25] = In vivo toxic effect was determined in mouse after oral administration with 10% aqueous acacia gum value ranges from 1.63-2.93; type: toxicity, organism-based
Rattus norvegicus [26] = experiment: Rat PCA Test(50% inhibition of spot areas)in the female albino rats after (ip) administration in 10% aqueous acacia gum; value ranges from 35-79; type: functional; conditions: read-out: ID50 (the source's name); outline: as §2
[27] = In vivo toxic effect was determined in mouse after intraperitoneal administration with 10% aqueous acacia gum; value ranges from 0.97-2.74; type: toxicity, organism-based; conditions: ip; outline: as §3
Rattus norvegicus [28] = experiment: Rat PCA Test(50% inhibition of spot areas)in the female albino rats, using Goose and Blair method by dissolving or suspended the compound in 10% aqueous acacia gum and administered perorally.; Value ranges from (26-199); type: functional; conditions: po, read-out: ID50 (the source's name); outline: as §4
[29] = In vivo toxic effect was determined in mouse after oral administration with 10% aqueous acacia gum; value ranges from 0.97-1.87; type: toxicity, organism-based; outline: as §1
Rattus norvegicus [30] = experiment: Rat PCA Test(50% inhibition of spot areas)in the female albino rats after (ip) administration in 10% aqueous acacia gum; value ranges from 164-246; type: functional; conditions: read-out: ID50 (the source's name); outline: as §2
Mus musculus = experiment: In vivo toxic effect was determined in mouse after intraperitoneal administration with 10% aqueous acacia gum; NA means poorly absorbed; type: toxicity, organism-based; conditions: ip; outline: as §3

Question: Which ID75 (Cavia porcellus) does the source give for `CC(=O)c1ccc(NC(=O)CCN2CCN(c3ccccn3)CC2)cc1.Cl.Cl` here?
Answer: Its ID75 is 0.02 µM/kg.

Question: What about the LD50 [1] of the same compound?
Answer: Its LD50 is 1500 µmol/kg.

Question: And the ED50 (Rattus norvegicus [2])?
Answer: The ED50 was 49 µmol/kg.

Question: What about the LD50 [3] of the same compound?
Answer: Its LD50 is 480 µmol/kg.

Question: For `CC(=O)c1cccc(NC(=O)CCN2CCN(c3ccccn3)CC2)c1.Cl.Cl`, which ID75 (Cavia porcellus) is on record?
Answer: Its ID75 is 0.2 µM/kg.

Question: And the LD50 [4]?
Answer: The LD50 was 1110 µmol/kg.

Question: And the LD50 [5]?
Answer: The LD50 was 680 µmol/kg.

Question: With `COC(=O)CC(C)N1CCN(c2ccccn2)CC1.O=C(O)/C=C\C(=O)O.O=C(O)/C=C\C(=O)O` (centres undefined) as the compound, how does the ID75 (Cavia porcellus) read?
Answer: Its ID75 is 2.37 µM/kg.

Question: And the ED50 (Rattus norvegicus [6])?
Answer: Its ED50 is over 404 µmol/kg.

Question: What about the LD50 [7] of the same compound?
Answer: The LD50 was 1350 µmol/kg.

Question: With `Cl.Cl.O=C(CCN1CCN(c2ccccn2)CC1)Nc1c(Cl)cccc1Cl` as the compound, how does the LD50 [8] read?
Answer: Its LD50 is 1240 µmol/kg.

Question: And the ID75 (Cavia porcellus)?
Answer: The ID75 was 0.4 µM/kg.

Question: And the ED50 (Rattus norvegicus [9])?
Answer: Its ED50 is 85 µmol/kg.

Question: What about the LD50 [10] of the same compound?
Answer: Its LD50 is 800 µmol/kg.

Question: What does the source list for `Cl.Cl.O=C(CCN1CCN(c2ccccn2)CC1)Nc1ccccc1Cl`?
Answer: LD50 [11]: 2640 µmol/kg; LD50 [12]: 1290 µmol/kg; inhibition in vivo at 32 µmol/kg (Rattus norvegicus [13]): 0%; ED50 (Rattus norvegicus [14]): 70 µmol/kg; ED50 (Rattus norvegicus [15]): 199 µmol/kg

Question: Which ID75 (Cavia porcellus) does the source give for `Nc1ccc(NC(=O)CCN2CCN(c3ccccn3)CC2)cc1` here?
Answer: Its ID75 is 0.02 µM/kg.

Question: And the LD50 [16]?
Answer: The LD50 was 1290 µmol/kg.

Question: And the ED50 (Rattus norvegicus [17])?
Answer: Its ED50 is 23 µmol/kg.

Question: What about the inhibition in vivo at 31 µmol/kg (Rattus norvegicus [18]) of the same compound?
Answer: Its inhibition in vivo at 31 µmol/kg is 84%.

Question: And the ED50 (Rattus norvegicus [19])?
Answer: Its ED50 is 91 µmol/kg.

Question: What about the LD50 [20] of the same compound?
Answer: Its LD50 is 1110 µmol/kg.

Question: Which results are given for `Cc1cc(C)c(C)c(NC(=O)CN2CCN(c3ccccn3)CC2)c1C`?
Answer: ID75 (Cavia porcellus): >23.5 µM/kg; LD50 [21]: 650 µmol/kg; ED50 (Rattus norvegicus [6]): > 212 µmol/kg

Question: With `O=C(CCN1CCN(c2ccccn2)CC1)Nc1ccc(NC(=O)Nc2ccccc2)cc1` as the compound, how does the ID75 (Cavia porcellus) read?
Answer: Its ID75 is 0.31 µM/kg.

Question: What about the LD50 [22] of the same compound?
Answer: Its LD50 is over 6700 µmol/kg.

Question: And the ED50 (Rattus norvegicus [6])?
Answer: The ED50 was over 225 µmol/kg.

Question: Which results are given for `CC(C)Sc1ccc(NC(=O)CCN2CCN(c3ccccn3)CC2)cc1`?
Answer: ID75 (Cavia porcellus): 0.8 µM/kg; LD50 [23]: 1140 µmol/kg; ED50 (Rattus norvegicus [24]): > 221 µmol/kg; ED50 (Rattus norvegicus [6]): > 120 µmol/kg; LD50 [25]: 2180 µmol/kg

Question: For `O=C(CCN1CCN(c2ccccn2)CC1)Nc1ccccc1`, which ED50 (Rattus norvegicus [26]) is on record?
Answer: The ED50 was 53 µmol/kg.

Question: And the LD50 [27]?
Answer: Its LD50 is 1160 µmol/kg.

Question: What about the inhibition in vivo at 32 µmol/kg (Rattus norvegicus [13]) of the same compound?
Answer: The inhibition in vivo at 32 µmol/kg was 12%.

Question: And the ED50 (Rattus norvegicus [28])?
Answer: The ED50 was 72 µmol/kg.

Question: And the LD50 [29]?
Answer: The LD50 was 1350 µmol/kg.

Question: With `NC(=O)Nc1ccc(NC(=O)CCN2CCN(c3ccccn3)CC2)cc1` as the compound, how does the ID75 (Cavia porcellus) read?
Answer: Its ID75 is 0.25 µM/kg.

Question: And the ED50 (Rattus norvegicus [24])?
Answer: Its ED50 is over 271 µmol/kg.

Question: And the LD50 [22]?
Answer: Its LD50 is over 8100 µmol/kg.

Question: And the ED50 (Rattus norvegicus [30])?
Answer: The ED50 was 194 µmol/kg.

Question: With `NS(=O)(=O)c1ccc(NC(=O)CCN2CCN(c3ccccn3)CC2)cc1` as the compound, how does the ID75 (Cavia porcellus) read?
Answer: The ID75 was 0.19 µM/kg.

Question: What about the LD50 [22] of the same compound?
Answer: The LD50 was over 7700 µmol/kg.

Question: What about the ED50 (Rattus norvegicus [6]) of the same compound?
Answer: The ED50 was over 257 µmol/kg.

Question: And the LD50 (Mus musculus)?
Answer: Its LD50 is “Not Active”.

Source: ChEMBL document CHEMBL1123658, “1-(2-pyridinyl)piperazine derivatives with antianaphylactic, antibronchospastic, and mast cell stabilizing activities” (J Med Chem, 1987)
